The values below come from ChEMBL document CHEMBL1132321, “Nucleosides and nucleotides. 185. Synthesis and biological activities of 4'alpha-C-branched-chain sugar pyrimidine nucleosides” (J Med Chem, 1999).

SMILES strings stand for the structures. Some results are limits rather than exact numbers.

In one assay the test system is KB. Description: Cytotoxicity against KB cells. In kind it is functional, cell-based. The conditions noted are these: Homo sapiens.
The subject of the next assay is L1210. In words: Cytotoxicity against L1210 cells. The assay is classed as functional, cell-based. The conditions noted are these: Mus musculus.
Assay [1] relates to Human immunodeficiency virus 1. Description: (§1) Antiviral activity against Human immunodeficiency virus type-1. The assay is classed as functional, organism-based. In outline: (§2)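 Cell-protection read-out: HSV-1 Kos strain on MRC-5 cells, HSV-2 G strain on MRC-5 cells, HIV-1 IIIb strain on MT-4 cells. Cells infected at MOI 0.02, then immediately plated with serial compound dilutions. After 4 days of incubation at 36 °C, viable cells were counted by MTT. […].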

In the next assay the test system is Human alphaherpesvirus 1. In words: Antiviral activity against Herpes simplex virus type-1 (HSV-1). In kind it is functional, organism-based. In outline: as §2
The subject of another assay is Human alphaherpesvirus 2. Description: Antiviral activity against Herpes simplex virus type-2 (HSV-2). In kind it is functional, organism-based. In outline:
as §2

The test system of assay [2] is Human immunodeficiency virus 1. Described as §1.

As for `N#C[C@]1(CO)O[C@@H](n2ccc(=O)[nH]c2=O)[C@H](O)[C@@H]1O`, the IC50 with KB and in the assay on L1210 was greater than 350 µM each time.
For `C#C[C@]1(CO)O[C@@H](n2ccc(=O)[nH]c2=O)[C@H](O)[C@@H]1O`, the IC50 in the assay with KB and in the assay with L1210 was greater than 350 µM in each case.
In the case of `C[C@]1(CO)O[C@@H](n2ccc(N)nc2=O)C[C@@H]1O`, the EC50 (in general, the midpoint of the concentration-response curve) in assay [1] was 0.062 µM; with Human alphaherpesvirus 1, 3.1 µM; in the assay with Human alphaherpesvirus 2, 0.58 µM. Besides, the IC50 (usually the point on the concentration scale where inhibition reaches its midpoint) in assay [1] was 0.062 µM; in the assay on Human alphaherpesvirus 1, 260 µM; in the assay with Human alphaherpesvirus 2, 260 µM; in the assay with KB, greater than 350 µM; with L1210 it was 0.16 µM.
The compound `Cc1cn([C@H]2C[C@H](N=[N+]=[N-])[C@@H](CO)O2)c(=O)[nH]c1=O` [ZIDOVUDINE] showed an IC50 in assay [1] of 3.2 µM. Further, in assay [2], the EC50 stood at 0.0041 µM.
On to `N#C[C@]1(CO)O[C@@H](n2ccc(N)nc2=O)C[C@@H]1O`, for which the EC50 in assay [1] stood at 0.0012 µM; with Human alphaherpesvirus 1, 3.6 µM; in the assay on Human alphaherpesvirus 2 it was 21 µM. Further, the IC50 in assay [1] is 0.17 µM; with Human alphaherpesvirus 1, greater than 350 µM; in the assay with Human alphaherpesvirus 2, greater than 350 µM; in the assay on KB, greater than 350 µM; with L1210, 0.33 µM.
For `Nc1ccn([C@H]2C[C@H](O)[C@@](/C=C/Cl)(CO)O2)c(=O)n1`, the EC50 was 2.1 µM in assay [1], greater than 350 µM in the assay with Human alphaherpesvirus 1 and greater than 350 µM with Human alphaherpesvirus 2. In addition, the IC50 is 4.6 µM in assay [1]; greater than 350 µM with Human alphaherpesvirus 1; greater than 350 µM in the assay on Human alphaherpesvirus 2; greater than 350 µM with KB; 200 µM with L1210.
On to `C#C[C@]1(CO)O[C@@H](n2ccc(N)nc2=O)C[C@@H]1O`, for which the concentration for a half-maximal effect (EC50) is 0.0022 µM in assay [1], 200 µM in the assay with Human alphaherpesvirus 1 and greater than 350 µM with Human alphaherpesvirus 2. For the same compound, the results for the IC50 (in assay [1]; with Human alphaherpesvirus 1; with Human alphaherpesvirus 2) were 0.16 µM, greater than 350 µM and greater than 350 µM, respectively.
As to `Nc1nc2c(ncn2COCCO)c(=O)[nH]1` [ACYCLOVIR], in the assay with Human alphaherpesvirus 1, the EC50 was determined as 0.36 µM and the half-maximal inhibitory concentration (IC50) is greater than 350 µM. In the assay on Human alphaherpesvirus 2, this compound returned an EC50 of 1.1 µM and an IC50 greater than 350 µM.
Take `N#C[C@]1(CO)O[C@@H](n2ccc(N)nc2=O)[C@H](O)[C@@H]1O`: the IC50 in the assay with KB and with L1210 was greater than 350 µM throughout.
Regarding `C#C[C@]1(CO)O[C@@H](n2ccc(N)nc2=O)[C@H](O)[C@@H]1O`, the IC50 with KB and in the assay with L1210 was greater than 350 µM throughout.
With `C=C[C@]1(CO)O[C@@H](n2ccc(N)nc2=O)C[C@@H]1O`, the EC50 in assay [1] is 0.0086 µM; with Human alphaherpesvirus 1, greater than 350 µM; in the assay with Human alphaherpesvirus 2, greater than 350 µM. Besides, the IC50 in assay [1] was 0.18 µM; in the assay with Human alphaherpesvirus 1, greater than 350 µM; with Human alphaherpesvirus 2 it was greater than 350 µM; in the assay with KB, greater than 350 µM; in the assay on L1210, 21 µM.
For `CC[C@]1(CO)O[C@@H](n2ccc(N)nc2=O)C[C@@H]1O`, the concentration for a half-maximal effect (EC50) in assay [1] is 0.013 µM; in the assay on Human alphaherpesvirus 1 it was greater than 350 µM; in the assay with Human alphaherpesvirus 2, greater than 350 µM. For the same compound, the IC50 in assay [1] is 0.77 µM; in the assay on Human alphaherpesvirus 1, greater than 350 µM; in the assay on Human alphaherpesvirus 2, greater than 350 µM; with KB it was greater than 350 µM; with L1210 it was 55 µM.
